KCNK3 inh: human KCNK3 channel inhibition, primary screen | O14649 | CHO-KCNK3 thallium flux, FluxOR fluorescence; stronger effect = lower value | B-score at 10 µM | hit rate 0.84% among 340,000;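 active = B-score under library mean minus 4 SD, starting fluorescence ratio at most library mean plus 5 SD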;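 note: more negative B-score means stronger inhibition of thallium flux through KCNK3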
KCNQ1 inh: human KCNQ1 channel inhibition. P51787. CHO-K1 KCNQ1, FluxOR thallium flux fluorescence; stronger effect = higher value. hit rate 1.3% among 310,000. B-score at 10 µM;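 active = compounds whose thallium flux B-score, printed positive for inhibition, exceeds three library SD while starting fluorescence stays within three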;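 note: channel opened by potassium depolarization with thallium stimulus after 20 min compound exposure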
hERG protect: hERG (human) protection from proarrhythmic block. CHO-hERG, FluxOR thallium flux, dofetilide IC70 present. activation (rescue from dofetilide block), less the hit threshold, % at 10 µM. hit rate 0.51% among 310,000. AID 1511;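 active = activation above the mean of controls blocked by dofetilide plus 5 SD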;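 note: thallium influx through hERG after potassium depolarization seen as dye fluorescence rise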
KCNK9 inh: inhibitors of human KCNK9 two-pore domain potassium channel; Q9NPC2; HEK293 KCNK9, FluxOR thallium flux fluorescence; stronger effect = lower value; B-score at 10 µM; hit rate 1.2% among 310,000;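 active = ratio B-score over 3 SD below the library mean, with starting fluorescence within 5 SD of its mean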;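 note: negative B-score means less thallium flux so channel inhibition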
Target sequence (Q9NPC2 whole entry, looked up, the tested form may be a part): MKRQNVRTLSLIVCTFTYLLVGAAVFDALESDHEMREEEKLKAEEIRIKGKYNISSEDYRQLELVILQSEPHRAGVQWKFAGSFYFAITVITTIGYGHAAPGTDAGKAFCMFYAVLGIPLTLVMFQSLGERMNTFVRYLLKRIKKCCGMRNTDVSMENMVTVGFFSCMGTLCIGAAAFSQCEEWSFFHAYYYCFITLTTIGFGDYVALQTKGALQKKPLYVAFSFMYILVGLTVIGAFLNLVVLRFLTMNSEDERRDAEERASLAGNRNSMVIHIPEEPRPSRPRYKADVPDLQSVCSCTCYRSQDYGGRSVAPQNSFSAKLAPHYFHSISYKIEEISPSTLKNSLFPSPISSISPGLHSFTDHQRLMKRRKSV
KCNQ1 act: potentiators or activators of human KCNQ1 potassium channel; P51787; CHO-K1 KCNQ1, thallium flux FluxOR fluorescence; stronger effect = higher value; B-score at 10 µM; hit rate 0.35% among 310,000; AID 2648;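 active = fluorescence ratio B-score, a plate-corrected score, at least three library SD, with initial intensity B-score within 5 SD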
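System: CHO-K1 cells stably expressing KCNQ1 / Medium: assay buffer for compound exposure, DMSO matched across wells / Reagent: thallium- and potassium-containing depolarizing buffer / Compound: one concentration, matched DMSO / Incubation: 20 min compound pretreatment at room temperature / Measured by: kinetic FluxOR fluorescence, 10 s baseline plus 110 s post-stimulus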
KCNK9 inh conf: confirmation of human KCNK9 potassium channel inhibitors; shares compounds with KCNK9 inh; HEK293 KCNK9 cells, FluxOR thallium flux fluorescence; inhibition, % at 10 µM; hit rate 43% among 4,900;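 active = thallium signal inhibited by more than 5 SD of the compound-free buffer control wells, on both duplicate plates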;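 note: 0% = assay buffer control wells without compound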
Kir2-1 spec: mouse Kir2.1 off-target activity of KCNK9 modulators. inhibition, % at 10 µM. AID 492993. Kir2.1 cells, FluxOR thallium flux fluorescence. hit rate 4% among 4,900. shares compounds with KCNK9 inh;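 active = thallium signal drop more than 5 SD beyond the mean of the no-compound control wells, seen in both duplicate plates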;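 note: signal is fluorescence rise after thallium addition divided by baseline fluorescence; plate controls were assay buffer only for no effect and full block by chlorpromazine control for full effect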
KCNK9 uninduced: non-induced cell nonspecific activity of KCNK9 modulators. inhibition, % at 10 µM. shares compounds with KCNK9 inh. non-induced KCNK9-HEK293, FluxOR thallium flux. hit rate 40% among 4,900;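 active = thallium signal drop beyond 5 SD of the untreated control mean, on both duplicate plates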;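 note: plate controls were buffer only IC0 wells for no effect and SID17386958 at its maximal inhibitory level for full effect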
The depositor's hits bear a star; i = inactive; nt = no result shown. This is a sample that favours compounds with a hit; in the whole collection about 3.1% have one here.

SMILES | KCNK3 inh | KCNQ1 inh | hERG protect | KCNK9 inh | KCNQ1 act | KCNK9 inh conf | Kir2-1 spec | KCNK9 uninduced
COC(=O)c1nc(NC(=S)NC(=O)c2cccs2)sc1C | i | i | -4 | i | i | nt | nt | nt
CCCOc1ccc(/C=C/C(=O)OCC(=O)N(C)c2c(N)n(Cc3ccccc3)c(=O)[nH]c2=O)cc1OCC | i | i | -2 | i | i | nt | nt | nt
Cc1cc(Br)ccc1NC(=O)C1CCN(S(=O)(=O)c2cnc[nH]2)CC1 | i | i | -9 | i | i | nt | nt | nt
c1ccc(OCc2noc(CN3CCC(C4CCCCC4)C3)n2)cc1 (centres undefined) | i | i | -7 | i | i | i | i | i
CCCNC(=O)C12CCC(C)(c3nc4cc(C)c(C)cc4nc31)C2(C)C (centres undefined) | i | i | -8 | i | i | i | i | i
COc1cc(NC(=O)c2cc(OC)c(OC)c(OC)c2)cc(-n2cnnn2)c1 | i | i | -7 | i | i | nt | nt | nt
COc1ccccc1N1CCN(S(=O)(=O)CCNC(=O)CC2CCCCC2)CC1 | i | i | -16 | i | i | nt | nt | nt
COc1ccc2ccccc2c1CN1CCN(Cc2ccccc2)CC1 | i | i | -17 | i | i | i | i | i
CCc1ccc(CSc2nccn2-c2ccccc2)cc1 | i | i | -11 | i | i | i | i | i
Cc1ccc(/C=C2\Sc3ccccc3C2=O)s1 | i | i | -17 | i | i | nt | nt | nt
CCC(C)(C)n1nnnc1C(c1ccc(O)c(OC)c1)N1CCN(c2nc3ccccc3s2)CC1 (centres undefined) | i | i | -9 | -15* | i | 46%* | i | 28%*
Fc1ccc2c(c1)Sc1ccc(Cl)cc1CC2N1CCN(CCC2OCCO2)CC1 (centres undefined) | i | i | -27 | i | i | i | i | i
Cc1cccc(Nc2nc(NCc3ccco3)c3ccccc3n2)c1 | i | 10* | -25 | -8.1* | i | 49%* | 86%* | i
Cc1cc(C(=O)N2CCCC(N3CCN(c4cccc(C(F)(F)F)c4)CC3)C2)c(C)o1 (centres undefined) | i | i | -16 | i | i | i | i | i
Cc1cccc(NC(=O)C23CCC(C)(C2Br)C3(C)C)c1 (centres undefined) | i | i | -9 | i | i | i | i | i
CC(=O)c1ccc(N(CC(=O)NC2CCCCC2)C(=O)CNC(=O)c2ccco2)cc1 | i | i | -3 | i | i | nt | nt | nt
Fc1ccccc1C1CCN(Cc2nc(COc3ccccc3)no2)C1 (centres undefined) | i | i | -16 | i | i | i | i | i
CCC(=O)Nc1ccc(NC(=O)C23CC4CC(CC(C4)C2)C3)cn1 | i | i | -1 | i | i | nt | nt | nt
Cc1cc2c(cc1C)N[C@]1(C[C@H]3CCCC(=O)N4CC[C@@H](C1)[C@@H]34)C(=NC(C)(C)CC(C)(C)C)N2 | i | nt | nt | nt | nt | nt | nt | nt
c1ccc(OCCOc2ccccc2-c2nnco2)cc1 | i | i | 2 | -8.4* | i | i | i | 28%*
CC(C)CS(=O)(=O)C1=NN2C(=N)/C(=C\c3ccc(OC(=O)c4ccco4)cc3)C(=O)N=C2S1 | i | i | -30 | i | i | i | i | i
O=C(c1ccc(C(F)(F)F)cc1)C1CCCN(Cc2cccn2-c2ncccn2)C1 (centres undefined) | i | i | -16 | i | i | i | i | i
NS(=O)(=O)c1ccc(NCc2cc(Cl)ccc2OCc2ccc(F)cc2)cc1 | i | i | -7 | -13* | i | 50%* | i | 42%*
c1ccc(C(c2nnnn2Cc2ccco2)N2CCN(c3nc4ccccc4s3)CC2)cc1 (centres undefined) | i | i | -11 | -8.2* | i | 42%* | i | 28%*
COc1ccccc1CNC(=O)c1cc(-c2ccccc2)nn1CC1CC(c2cccc([N+](=O)[O-])c2)=NO1 (centres undefined) | i | i | -8 | -8.7* | i | 44%* | i | 30%*
SMILES | KCNK3 inh | KCNQ1 inh | hERG protect | KCNK9 inh | KCNQ1 act | KCNK9 inh conf | Kir2-1 spec | KCNK9 uninduced
O=C(COC(=O)Cc1cccs1)Nc1ccc(OC(F)(F)F)cc1 | i | i | -12 | i | i | nt | nt | nt
O=C(Oc1ccc2ccccc2c1Cl)N1CCCCCC1 | i | i | -5 | -13* | i | 37%* | i | 28%*
N#CC1(Cc2ccc([N+](=O)[O-])cc2)c2ccccc2C=CN1C(=O)c1ccccc1 (centres undefined) | i | i | -4 | -12* | i | 32%* | i | 34%*
N#Cc1nc(Cc2ccccc2)oc1N1CCC(Cc2ccccc2)CC1 | i | i | -7 | i | i | i | i | i
O=C(OCCCOC(=O)c1ccccc1O)c1ccccc1O | nt | i | -8 | i | i | nt | nt | nt
CCn1c(C(=O)N2CCCC(C(=O)NCCc3ccc(C)cc3)C2)cc2sccc21 (centres undefined) | i | nt | nt | nt | nt | nt | nt | nt
Cc1cccc(N2CCN(Cc3nc(-c4cccc(Cl)c4)oc3C)CC2)n1 | i | i | -17 | i | i | i | i | i
Cc1ccc(S(=O)(=O)N2CCN(C(=O)n3ccnc3)CC2)cc1 | i | nt | nt | nt | nt | nt | nt | nt
CCOc1ccc(C(=O)NC(C(=O)NCCc2ccc(OC(F)F)cc2)C(C)C)cc1 (centres undefined) | i | i | -11 | i | i | nt | nt | nt
O=C(/C=C/c1ccccc1Cl)N(Cc1ccc(Cl)cc1)C1CCS(=O)(=O)C1 (centres undefined) | i | i | -3 | -8.2* | i | 55%* | i | 36%*
O=C(COc1cc(O)c2c(=O)cc(-c3ccccc3)oc2c1)c1ccccc1 | i | i | -7 | -8.7* | i | 44%* | i | 30%*
CCCCc1nc(SCC(=O)Nc2cccc(Cl)c2)n[nH]1 | i | i | -6 | i | i | nt | nt | nt
Cc1ccc(NC(=O)N(Cc2cccs2)Cc2cc3cc4c(cc3[nH]c2=O)OCO4)cc1 | nt | i | -12 | i | i | nt | nt | nt
CCNc1c2c3c(cccc3n(C)c1=O)C(=O)c1ccccc1-2 | nt | i | -44 | i | i | nt | nt | nt
O=C(c1cccc(S(=O)(=O)N2CCCCC2)c1)N(CCc1ccccc1)Cc1ccccc1 | i | 6* | -16 | -16* | i | 62%* | i | 36%*

Bioassay records as filed in PubChem BioAssay.
